Assay results published in ChEMBL document CHEMBL3414514, “Synthesis and pharmacological evaluation of novel bisindole derivatives bearing oximes moiety: identification of novel proapoptotic agents” (Eur J Med Chem, 2015).
The source made the active and inactive calls. No cut-off for these calls is given here.

Columns and labels:
T-24 [1] = experiment: Induction of apoptosis in human T24 cells assessed as increase in caspase-7 protein expression at 20 uM after 6 to 24 hrs by Western blotting analysis; assay type: functional, cell-based
T-24 [2] = experiment: Induction of apoptosis in human T24 cells assessed as late apoptotic cells at 20 uM after 24 hrs by annexin-V-FITC/propidium iodide staining-based flow cytometry (reference value: 2.08%); assay type: functional
[3] = Induction of apoptosis in human T24 cells assessed as AIF upregulation at IC50 after 24 hrs by qRT-PCR analysis relative to control; assay type: functional, cell-based; details: T-24
T-24 [4] = experiment: Induction of apoptosis in human T24 cells assessed as reduction in cellular volume after 24 hrs by Hoechst 33258 staining-based fluorescence microscopic analysis relative to control; assay type: functional, cell-based
How it was run: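 T24 cells on cover slips exposed 24 h at 5, 10 and 20 µM, with untreated cells as control. Fixed in 4% paraformaldehyde for 10 min, washed with PBS and stained with Hoechst 33258 for 5 min. Nuclei were viewed by fluorescence microscopy at 350 nm excitation and 460 nm emission.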

[5] = Cell cycle arrest in human T24 cells assessed as accumulation at S phase at 5 uM after 48 hrs by Rnase A/propidium iodide staining-based flow cytometry (reference value: 62%); assay type: functional; details: T-24
How it was run: (§1)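 T24 cells exposed to […] for 48 h, washed with ice-cold PBS, then fixed and permeabilized overnight in ice-cold 70% ethanol. RNase A (100 mg/mL) treatment at 37 C for 30 min, then PI staining (1 mg/mL) in the dark at 4 C for 30 min. Flow cytometry gave the percentage of cells in G1, S and G2 phase.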

T-24 [6] = experiment: Induction of apoptosis in human T24 cells assessed as necrotic cells at 20 uM after 24 hrs by annexin-V-FITC/propidium iodide staining-based flow cytometry (reference value: 1.66%); assay type: functional
T-24 [7] = experiment: Induction of apoptosis in human T24 cells assessed as viable cells at 20 uM after 24 hrs by annexin-V-FITC/propidium iodide staining-based flow cytometry (reference value: 93.5%); assay type: functional; details: T-24, 24 h, read-out: Activity
[8] = Cell cycle arrest in human T24 cells assessed as reduction in Cyclin D1 level after 24 hrs by Western blotting analysis; assay type: functional, cell-based; details: T-24
How it was run: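 T24 cells treated at […] for 24 h and lysed in ice-cold RIPA buffer with protease inhibitors and NaF. Protein measured by Bradford; 30 micrograms per lane run on 12% SDS-PAGE and transferred to PVDF. Blocked 2 h at room temperature, primary antibody overnight at 4 C, HRP secondary (1:2000) 1 h, chemiluminescence detection.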

[9] = Induction of apoptosis in human T24 cells assessed as Bcl2 upregulation after 24 hrs by qRT-PCR analysis; assay type: functional, cell-based; details: T-24
How it was run: (§2)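 T24 cells treated at […] for 24 h before RNA extraction. SYBR Green qRT-PCR with 500 nM primers: 2 min at 50 C, 10 min at 95 C, then 40 cycles of 15 s at 95 C and 1 min at 60 C. Expression by the ΔCt method against actin, normalized to untreated cells; run in triplicate.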

T-24 [10] = experiment: Induction of apoptosis in human T24 cells assessed as early apoptotic cells at 10 uM after 24 hrs by annexin-V-FITC/propidium iodide staining-based flow cytometry (reference value: 2.74%); assay type: functional
[11] = Cell cycle arrest in human T24 cells assessed as accumulation at G2 phase at 10 uM after 48 hrs by Rnase A/propidium iodide staining-based flow cytometry (reference value: 3.58%); assay type: functional; details: T-24; how it was run: as §1
T-24 [12] = experiment: Induction of apoptosis in human T24 cells assessed as condensed nuclei after 24 hrs by Hoechst 33258 staining-based fluorescence microscopic analysis relative to control; assay type: functional, cell-based
How it was run: (§3)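 T24 cells on cover slips treated at […] for 24 h; untreated cells as control. Fixed in 4% paraformaldehyde for 10 min, PBS washes, Hoechst 33258 for 5 min. Nuclei imaged by fluorescence microscopy, excitation 350 nm, emission 460 nm.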

T-24 [13] = experiment: Induction of apoptosis in human T24 cells assessed as fragmented nuclei after 24 hrs by Hoechst 33258 staining-based fluorescence microscopic analysis relative to control; assay type: functional, cell-based; how it was run: as §3
T-24 [14] = experiment: Induction of apoptosis in human T24 cells assessed as reduction in Bcl2 protein expression after 6 to 24 hrs by Western blotting analysis; assay type: functional, cell-based
How it was run: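 T24 cells exposed at 20 µM for 6, 12 and 24 h, then lysed in ice-cold RIPA with protease and phosphatase inhibitors. Protein was quantified by Bradford, and 30 µg per lane was run on 12% SDS-PAGE and transferred to PVDF. Membranes were blocked 2 h, probed with primary antibody at 4 °C overnight, then HRP secondary (1:2000) for 1 h, with chemiluminescent detection.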

[15] = Cell cycle arrest in human T24 cells assessed as accumulation at S phase at 20 uM after 48 hrs by Rnase A/propidium iodide staining-based flow cytometry (reference value: 62%); assay type: functional; details: T-24; how it was run: as §1
[16] = Cell cycle arrest in human T24 cells assessed as alteration in cyclin A level at 5 to 20 uM after 24 hrs by Western blotting analysis; assay type: functional, cell-based; details: T-24
[17] = Induction of apoptosis in human T24 cells assessed as cytC upregulation after 24 hrs by qRT-PCR analysis; assay type: functional, cell-based; details: T-24; how it was run: as §2
T-24 [18] = experiment: Induction of apoptosis in human T24 cells assessed as cytochrome C accumulation in cytosol at 20 uM after 6 to 24 hrs by Western blotting analysis; assay type: functional, cell-based
T-24 [19] = experiment: Induction of apoptosis in human T24 cells assessed as loss of mitochondrial membrane potential at 5 to 20 uM after 24 hrs by JC-1 staining-based fluorescence microscopic analysis relative to control; assay type: functional, cell-based
How it was run: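 T24 cells exposed 24 h at 5, 10 and 20 µM, then given an equal volume of JC-1 staining solution at 37 °C for 20 min and rinsed twice with PBS. Monomer (green, 515–545 nm) and aggregate (red, 570–600 nm) emissions were viewed by fluorescence microscopy. Depolarization was read as a rise in the green/red ratio against untreated control.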

T-24 [20] = experiment: Induction of apoptosis in human T24 cells assessed as necrotic cells at 5 uM after 24 hrs by annexin-V-FITC/propidium iodide staining-based flow cytometry (reference value: 1.66%); assay type: functional
[21] = Cell cycle arrest in human T24 cells assessed as accumulation at G2 phase at 20 uM after 48 hrs by Rnase A/propidium iodide staining-based flow cytometry (reference value: 3.58%); assay type: functional; details: T-24; how it was run: as §1
[22] = Induction of apoptosis in human T24 cells assessed as caspase-8 upregulation after 24 hrs by qRT-PCR analysis; assay type: functional, cell-based; details: T-24; how it was run: as §2
[23] = Induction of apoptosis in human T24 cells assessed as AIF upregulation after 24 hrs by qRT-PCR analysis; assay type: functional, cell-based; details: T-24; how it was run: as §2
T-24 [24] = experiment: Induction of apoptosis in human T24 cells assessed as necrotic cells at 10 uM after 24 hrs by annexin-V-FITC/propidium iodide staining-based flow cytometry (reference value: 1.66%); assay type: functional

Structure (SMILES): COc1ccc2c(c1)/C(=N\O)C(c1c[nH]c3ccc(OC)cc13)=N2
- Activity (T-24 [1]): Active
- Activity (T-24 [2]): 7.13%
- fold change (FC) [3]: 4.47
- Activity (T-24 [4]): Dose-dependent effect
- Activity [5]: 51.9%
- Activity (T-24 [6]): 2.07%
- viability at 20 µM (T-24 [7]): 58.1%
- Activity [8]: Dose-dependent effect
- Activity [9]: Dose-dependent effect
- Activity (T-24 [10]): 11.9%
- Activity [11]: 5.47%
- Activity (T-24 [12]): Dose-dependent effect
- Activity (T-24 [13]): Dose-dependent effect
- Activity (T-24 [14]): Dose-dependent effect
- Activity [15]: 28.4%
- Activity [16]: inactive
- Activity [17]: Dose-dependent effect
- Activity (T-24 [18]): Active
- Activity (T-24 [19]): Active
- Activity (T-24 [20]): 1.18%
- Activity [21]: 4.67%
- Activity [22]: Dose-dependent effect
- Activity [23]: Dose-dependent effect
- Activity (T-24 [24]): 1.22%
